This note sets out measurements from ChEMBL document CHEMBL1123542, “Alpha-adrenoreceptor reagents. 4. Resolution of some potent selective prejunctional alpha 2-adrenoreceptor antagonists” (J Med Chem, 1986).

Molecules are shown by their SMILES.

In assay [1] the target is T1, Adrenergic receptor alpha-1 (Rattus norvegicus, UniProt P15823+P23944+P43140).
T1 sequence (P15823 whole entry): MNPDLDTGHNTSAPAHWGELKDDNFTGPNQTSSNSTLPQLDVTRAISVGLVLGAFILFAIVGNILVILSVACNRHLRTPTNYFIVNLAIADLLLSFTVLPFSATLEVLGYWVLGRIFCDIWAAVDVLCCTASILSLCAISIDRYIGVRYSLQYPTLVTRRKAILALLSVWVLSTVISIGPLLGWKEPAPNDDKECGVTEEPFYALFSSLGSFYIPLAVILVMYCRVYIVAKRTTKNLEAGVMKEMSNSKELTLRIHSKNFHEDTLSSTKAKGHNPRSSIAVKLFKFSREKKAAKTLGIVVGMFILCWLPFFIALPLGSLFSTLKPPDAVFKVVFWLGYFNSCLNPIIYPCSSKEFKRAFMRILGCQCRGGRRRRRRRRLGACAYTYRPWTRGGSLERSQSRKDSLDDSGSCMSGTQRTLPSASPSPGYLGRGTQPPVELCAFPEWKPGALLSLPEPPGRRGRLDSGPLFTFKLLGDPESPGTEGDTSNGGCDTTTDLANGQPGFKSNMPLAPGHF
T1 sequence (P23944 whole entry): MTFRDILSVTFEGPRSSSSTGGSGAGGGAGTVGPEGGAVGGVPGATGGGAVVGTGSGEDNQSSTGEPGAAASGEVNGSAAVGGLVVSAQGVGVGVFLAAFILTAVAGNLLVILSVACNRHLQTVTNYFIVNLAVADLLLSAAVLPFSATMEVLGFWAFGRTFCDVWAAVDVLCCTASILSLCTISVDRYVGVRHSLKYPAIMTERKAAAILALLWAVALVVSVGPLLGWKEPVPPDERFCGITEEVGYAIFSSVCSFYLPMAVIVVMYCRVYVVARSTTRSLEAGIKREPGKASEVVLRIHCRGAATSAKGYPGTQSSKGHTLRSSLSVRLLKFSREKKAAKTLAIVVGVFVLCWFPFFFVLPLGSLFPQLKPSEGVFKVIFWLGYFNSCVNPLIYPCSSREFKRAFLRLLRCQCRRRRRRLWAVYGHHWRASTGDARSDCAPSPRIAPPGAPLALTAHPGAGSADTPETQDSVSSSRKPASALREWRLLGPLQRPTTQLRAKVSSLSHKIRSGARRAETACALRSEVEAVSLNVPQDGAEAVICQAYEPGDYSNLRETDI
T1 sequence (P43140 whole entry): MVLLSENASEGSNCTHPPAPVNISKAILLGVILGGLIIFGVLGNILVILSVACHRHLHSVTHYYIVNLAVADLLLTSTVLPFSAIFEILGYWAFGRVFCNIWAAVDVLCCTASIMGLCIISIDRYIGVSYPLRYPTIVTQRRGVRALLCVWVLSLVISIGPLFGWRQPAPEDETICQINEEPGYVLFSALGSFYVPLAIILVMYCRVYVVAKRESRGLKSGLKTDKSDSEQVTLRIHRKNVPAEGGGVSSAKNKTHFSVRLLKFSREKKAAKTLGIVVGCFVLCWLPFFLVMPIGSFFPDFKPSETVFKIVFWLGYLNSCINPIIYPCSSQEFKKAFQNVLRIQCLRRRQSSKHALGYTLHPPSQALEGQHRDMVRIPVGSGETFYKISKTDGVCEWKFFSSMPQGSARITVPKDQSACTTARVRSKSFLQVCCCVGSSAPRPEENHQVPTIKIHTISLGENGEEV
Nature of the assay: Displacement of [3H]prazosin from alpha-1 adrenergic receptor from rat brain cerebral cortex. In kind it is tissue-based. An outline of the steps:
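Rat cerebral cortical membranes. Ki (nM) from displacement of saturable [3H]prazosin binding at α1 sites.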

The target of assay [2] is T2, Adrenergic receptor alpha-2 (Rattus norvegicus, UniProt P22086+P19328+P22909).
T2 sequence (P22086 whole entry): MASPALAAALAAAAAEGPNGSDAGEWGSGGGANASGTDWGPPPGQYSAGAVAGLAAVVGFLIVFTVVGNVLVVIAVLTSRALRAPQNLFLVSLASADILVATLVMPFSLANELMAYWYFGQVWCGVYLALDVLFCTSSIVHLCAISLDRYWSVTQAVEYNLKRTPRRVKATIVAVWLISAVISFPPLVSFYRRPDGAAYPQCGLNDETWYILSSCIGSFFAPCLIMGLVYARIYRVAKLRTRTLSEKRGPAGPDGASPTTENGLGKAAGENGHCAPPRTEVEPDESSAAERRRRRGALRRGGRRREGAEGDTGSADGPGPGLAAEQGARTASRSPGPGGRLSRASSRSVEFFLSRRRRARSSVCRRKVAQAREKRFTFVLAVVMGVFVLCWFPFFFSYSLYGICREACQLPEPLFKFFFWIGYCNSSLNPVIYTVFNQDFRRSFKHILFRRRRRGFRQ
T2 sequence (P19328 whole entry): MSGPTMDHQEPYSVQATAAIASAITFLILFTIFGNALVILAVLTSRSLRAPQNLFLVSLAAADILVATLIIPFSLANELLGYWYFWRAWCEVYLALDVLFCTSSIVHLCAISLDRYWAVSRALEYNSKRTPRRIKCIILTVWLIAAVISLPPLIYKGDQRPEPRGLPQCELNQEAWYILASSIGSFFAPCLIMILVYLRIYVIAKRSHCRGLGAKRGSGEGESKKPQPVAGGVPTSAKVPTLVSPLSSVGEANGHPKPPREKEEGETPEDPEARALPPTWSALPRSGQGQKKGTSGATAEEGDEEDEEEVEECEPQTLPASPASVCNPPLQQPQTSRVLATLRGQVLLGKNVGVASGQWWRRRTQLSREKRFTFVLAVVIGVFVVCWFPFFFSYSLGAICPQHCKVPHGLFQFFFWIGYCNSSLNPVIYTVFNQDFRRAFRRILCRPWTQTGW
T2 sequence (P22909 whole entry): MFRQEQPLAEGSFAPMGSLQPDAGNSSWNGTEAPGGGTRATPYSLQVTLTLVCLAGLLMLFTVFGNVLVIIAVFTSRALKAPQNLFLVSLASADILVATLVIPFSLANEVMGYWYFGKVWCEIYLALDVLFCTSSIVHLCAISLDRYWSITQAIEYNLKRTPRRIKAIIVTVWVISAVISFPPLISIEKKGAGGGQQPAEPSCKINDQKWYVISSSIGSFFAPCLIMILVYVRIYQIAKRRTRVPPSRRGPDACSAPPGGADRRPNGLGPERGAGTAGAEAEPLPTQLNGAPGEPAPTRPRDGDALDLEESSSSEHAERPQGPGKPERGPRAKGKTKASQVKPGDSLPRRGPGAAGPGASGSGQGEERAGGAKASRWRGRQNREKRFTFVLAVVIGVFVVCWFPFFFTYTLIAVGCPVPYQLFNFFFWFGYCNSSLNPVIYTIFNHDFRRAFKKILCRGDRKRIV
Description: Displacement of [3H]idazoxan from alpha-2 adrenergic receptor from rat brain cerebral cortex. Format: tissue-based. In short, it runs like this:
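Rat cerebral cortical membranes. Ki (nM) from displacement of saturable [3H]idazoxan binding at α2 sites.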
Background: In a radioligand displacement assay an active substance lowers the binding of a labelled ligand.

A further assay concerns Rattus norvegicus. Description: Compound was evaluated in vivo for the reversal of maximal inhibitory effect of clonidine at 100 ug/kg(iv) in pithed rat vas deferens preparation. Format: functional.
For assay [3], the system named is Alpha-2 adrenergic receptor (Rattus norvegicus). Description: Compound was evaluated for its ability to antagonise the inhibitory activity of clonidine, relative to idazoxan at prejunctional alpha-2 adrenergic receptor in rat vas deferens.
Assay [4] concerns Alpha-1 adrenergic receptor (Rattus norvegicus). Nature of the assay: Compound was evaluated for its ability to antagonise the inhibitory activity of phenylephrine, relative to idazoxan at postjunctional alpha-1 adrenergic receptor in rat anococcygeus.
The target in assay [5] is T3, Adrenergic receptor alpha-1 (Rattus norvegicus) (UniProt P15823+P23944+P43140). Description: Compound was evaluated for the antagonist potency at postjunctional alpha-1 adrenergic receptor in pithed rat diastolic bp test. Format: functional. In short, it runs like this:
(§1)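 Pithed rats; iv dose (μg/kg) giving a 2-fold shift (DR2) of the cirazoline dose-response curve on diastolic blood pressure. Separate groups, n = 6 minimum.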

Assay [6] concerns the target T4, Adenosine receptor A1 (Rattus norvegicus) (UniProt P25099).
T4 sequence (whole entry): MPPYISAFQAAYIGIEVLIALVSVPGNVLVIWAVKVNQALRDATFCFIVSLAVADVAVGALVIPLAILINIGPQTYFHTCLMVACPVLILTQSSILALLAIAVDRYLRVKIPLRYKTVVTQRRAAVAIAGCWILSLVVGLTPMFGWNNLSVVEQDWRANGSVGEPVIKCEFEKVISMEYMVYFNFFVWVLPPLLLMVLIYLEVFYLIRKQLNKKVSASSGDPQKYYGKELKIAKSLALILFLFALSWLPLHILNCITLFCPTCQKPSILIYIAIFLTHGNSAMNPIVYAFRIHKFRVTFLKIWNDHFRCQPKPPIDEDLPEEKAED
Nature of the assay: Compound was evaluated for its ability to antagonise the inhibitory activity of phenylephrine, relative to idazoxan at postjunctional alpha-1 adrenergic receptor in rat anococcygeus. In kind it is functional.

Assay [7] deals with T3, Adrenergic receptor alpha-1 (Rattus norvegicus). Description: Compound was evaluated for the antagonist potency at postjunctional alpha-1 adrenergic receptor in pithed rat diastolic bp test,. Format: functional. In short, it runs like this: as §1
The target of assay [8] is Adenosine A2 receptor (Rattus norvegicus) (UniProt P29276+P30543). Nature of the assay: Compound was evaluated for its ability to antagonise the inhibitory activity of clonidine, relative to idazoxan at prejunctional alpha-2 adrenergic receptor in rat vas deferens. Format: functional, tissue-based.

The term Ki denotes a measure of affinity in units of concentration, obtained from inhibition or displacement. A lower Ki goes with a stronger hold on the target. Consider `COC1(C2=NCCN2)COc2ccccc2O1` (single isomer, unassigned; (+)) [listing 1 of 2 here], for which the figures for the Ki in [1] and in [2] were 27 nM and 0.36 nM, respectively. Besides, the AD50 in the assay with Rattus norvegicus stood at 0.00225 mg/kg.

In the case of `C=C(C)C1(C2=NCCN2)COc2ccccc2O1` (single isomer, unassigned; (+)) [listing 1 of 2 here], the figures for the Ki in [1] and in assay [2] were 46439 nM and 8734 nM, respectively. For the same compound, the AD50 in the assay on Rattus norvegicus was above 14.444 mg/kg.

On to `CC1(C2=NCCN2)COc2ccccc2O1` (single isomer, unassigned; (+)) [listing 1 of 2 here], for which the values for the Ki in assay [1] and in [2] were 285 nM and 2.4 nM, respectively. The AD50 in the assay on Rattus norvegicus came to 0.0258 mg/kg.

Consider `C=C(C)C1(C2=NCCN2)COc2ccccc2O1` (single isomer, unassigned; (+)) [listing 2 of 2 here], for which the figures for the Antagonist potency in assay [3] and in assay [4] were 0.0003 and 0.03, respectively.

In the case of `CC1(C2=NCCN2)COc2ccccc2O1` (single isomer, unassigned; (+)) [listing 2 of 2 here], the results for the Antagonist potency in [3] and in assay [4] were 1.3 and 0.09, respectively.

On to `COC1(C2=NCCN2)COc2ccccc2O1` (single isomer, unassigned; (+)) [listing 2 of 2 here], for which the Antagonist potency in [5] was found to be 58.9.

On to `COC1(C2=NCCN2)COc2ccccc2O1` (single isomer, unassigned; (-)) [listing 1 of 2 here], for which the Ki in assay [1] is 6763 nM; in [2] it was 256 nM. In addition, the AD50 in the assay with Rattus norvegicus was 0.786 mg/kg.

Regarding `CC1(C2=NCCN2)COc2ccccc2O1` (single isomer, unassigned; (-)) [listing 1 of 2 here], the values for the inhibitory constant (Ki) in assay [1] and in assay [2] were 13329 nM and 487 nM, respectively. The AD50 with Rattus norvegicus worked out at 2.567 mg/kg.

Regarding `CC1(C2=NCCN2)COc2ccccc2O1` (single isomer, unassigned; (-)) [listing 2 of 2 here], the Antagonist potency in assay [3] was 0.005; in assay [6], below 0.023.

The compound `COC1(C2=NCCN2)COc2ccccc2O1` (single isomer, unassigned; (-)) [listing 2 of 2 here] yielded an Antagonist potency in assay [7] of 12800.

In the case of `COC1(C2=NCCN2)COc2ccccc2O1` (stereo in doubt; 4) [listing 1 of 2 here], the Ki in [1] came out at 66 nM; in assay [2] it was 0.8 nM. The AD50 in the assay with Rattus norvegicus is 0.00268 mg/kg.

`COC1(C2=NCCN2)COc2ccccc2O1` (stereo in doubt; 4) [listing 2 of 2 here] had an Antagonist potency in assay [5] of 176.

As to `CC1(C2=NCCN2)COc2ccccc2O1` (stereo in doubt; 7) [listing 1 of 2 here], the inhibitory constant (Ki) in assay [1] is reported as 449 nM; in [2] it was 4.4 nM. Besides, the AD50 with Rattus norvegicus is 0.0527 mg/kg.

Regarding `CC1(C2=NCCN2)COc2ccccc2O1` (stereo in doubt; 7) [listing 2 of 2 here], the Antagonist potency worked out at 0.28 in [4] and 0.67 in [8].

As to `C=C(C)C1(C2=NCCN2)COc2ccccc2O1` (stereo in doubt; 10) [listing 1 of 2 here], the inhibition constant (Ki) in [1] came to 1794 nM; in [2] it was 16.3 nM. The AD50 in the assay on Rattus norvegicus was 0.0712 mg/kg.

On to `C=C(C)C1(C2=NCCN2)COc2ccccc2O1` (stereo in doubt; 10) [listing 2 of 2 here], for which the Antagonist potency in assay [3] came out at 0.4; in assay [4] it was 0.07.

Take `C=C(C)C1(C2=NCCN2)COc2ccccc2O1` (stereo in doubt; 12) [listing 1 of 2 here]: the figures for the Ki in assay [1] and in assay [2] were 1473 nM and 8 nM, respectively. The AD50 with Rattus norvegicus amounted to 0.0539 mg/kg.

Turning to `C=C(C)C1(C2=NCCN2)COc2ccccc2O1` (stereo in doubt; 12) [listing 2 of 2 here], the results for the Antagonist potency in [3] and in assay [4] were 0.8 and 0.6, respectively.
